≈ marks a conversion by molar mass, not a printed value.
Test system: Aspergillus niger
Experiment: Antifungal activity against 10^5 CFU/mL Aspergillus niger MTCC 282 after 48 hrs by disc diffusion technique
Type: functional
Conditions: not given

Q: For `CCN1CCN(c2nc(Nc3ccc(C#N)c(C(F)(F)F)c3)nc(Oc3ccnc4ccccc34)n2)CC1`, which “inhibition zone (IZ)” value is on record?
A: <10 mm

Test system: Aspergillus clavatus
Experiment: Antifungal activity against 10^5 CFU/mL Aspergillus clavatus MTCC 1323 after 48 hrs by disc diffusion technique
Type: functional
Conditions: not given

Q: How did the “inhibition zone (IZ)” value turn out when `CCN1CCN(c2nc(Nc3ccc(C#N)c(C(F)(F)F)c3)nc(Oc3ccnc4ccccc34)n2)CC1` was run?
A: <10 mm

Test system: Klebsiella pneumoniae
Experiment: Antibacterial activity against 10^5 CFU/mL Klebsiella pneumoniae MTCC 109 after 24 hrs by agar streak dilution method
Type: functional
Conditions: MTCC 109, 24 h
Outline: (§1)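 Agar streak dilution. Stock 100 µg/mL in DMSO; graded amounts were mixed into molten nutrient agar and poured at 4–5 mm depth. Plates carried serial dilutions over […]. About 10⁵ CFU/mL of each bacterium was applied, and plates were incubated at 37 ± 1 °C for 24 h. MIC was read from the dilution series.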

Q: How did the MIC turn out when `CCN1CCN(c2nc(Nc3ccc(C#N)c(C(F)(F)F)c3)nc(Oc3ccnc4ccccc34)n2)CC1` was run?
A: 100 µg/mL (≈ 192 µM)

Test system: Aspergillus fumigatus
Experiment: Antifungal activity against 10^5 CFU/mL Aspergillus fumigatus MTCC 343 after 48 hrs by disc diffusion technique
Type: functional
Conditions: not given

Q: For `CCN1CCN(c2nc(Nc3ccc(C#N)c(C(F)(F)F)c3)nc(Oc3ccnc4ccccc34)n2)CC1`, which “inhibition zone (IZ)” value is on record?
A: <10 mm

Test system: Staphylococcus aureus
Experiment: Antibacterial activity against 10^5 CFU/mL Staphylococcus aureus MTCC 96 after 24 hrs by disc diffusion technique
Type: functional
Conditions: not given
Outline: (§2)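 Disc diffusion on Mueller–Hinton agar poured 5 mm deep. The surface was swabbed with a 10⁵ CFU/mL […] suspension. Filter-paper discs 6.25 mm in diameter were soaked in compound in DMSO and placed on the agar. Plates were incubated 24 h at 37 ± 1 °C, and the inhibition zone was measured in mm. A DMSO disc served as blank.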

Q: How did the “inhibition zone (IZ)” value turn out when `CCN1CCN(c2nc(Nc3ccc(C#N)c(C(F)(F)F)c3)nc(Oc3ccnc4ccccc34)n2)CC1` was run?
A: 13 mm

Test system: Proteus vulgaris
Experiment: Antibacterial activity against 10^5 CFU/mL Proteus vulgaris MTCC 1771 after 24 hrs by agar streak dilution method
Type: functional
Conditions: MTCC 1771, 24 h
Outline: as §1

Q: Which MIC does the source give for `CCN1CCN(c2nc(Nc3ccc(C#N)c(C(F)(F)F)c3)nc(Oc3ccnc4ccccc34)n2)CC1` here?
A: 100 µg/mL (≈ 192 µM)

Test system: Shigella flexneri
Experiment: Antibacterial activity against 10^5 CFU/mL Shigella flexneri MTCC 1457 after 24 hrs by agar streak dilution method
Type: functional
Conditions: MTCC 1457, 24 h
Outline: as §1

Q: With `CCN1CCN(c2nc(Nc3ccc(C#N)c(C(F)(F)F)c3)nc(Oc3ccnc4ccccc34)n2)CC1` as the compound, how does the MIC read?
A: 100 µg/mL (≈ 192 µM)

Test system: Pseudomonas aeruginosa
Experiment: Antibacterial activity against 10^5 CFU/mL Pseudomonas aeruginosa MTCC 741 after 24 hrs by disc diffusion technique
Type: functional
Conditions: not given
Outline: as §2

Q: With `CCN1CCN(c2nc(Nc3ccc(C#N)c(C(F)(F)F)c3)nc(Oc3ccnc4ccccc34)n2)CC1` as the compound, how does the “inhibition zone (IZ)” value read?
A: 16 mm

Test system: Aspergillus fumigatus
Experiment: Antifungal activity against 10^5 CFU/mL Aspergillus fumigatus MTCC 343 after 48 hrs by agar streak dilution method
Type: functional
Conditions: MTCC 343, 48 h
Outline: (§3)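 Agar streak dilution for fungi. Stock 100 µg/mL in DMSO; graded amounts were mixed into molten Sabouraud dextrose agar and poured at 4–5 mm depth. Serial dilutions ran over […]. About 10⁵ CFU/mL inoculum was applied, with incubation at 37 ± 1 °C for 48 h. MIC was read from the dilution series.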

Q: Which MIC does the source give for `CCN1CCN(c2nc(Nc3ccc(C#N)c(C(F)(F)F)c3)nc(Oc3ccnc4ccccc34)n2)CC1` here?
A: 100 µg/mL (≈ 192 µM)

Test system: Salmonella typhi
Experiment: Antibacterial activity against 10^5 CFU/mL Salmonella typhi MTCC 733 after 24 hrs by agar streak dilution method
Type: functional, Salmonella enterica subsp. enterica serovar Typhi
Conditions: Salmonella enterica, MTCC 733, 24 h

Q: With `CCN1CCN(c2nc(Nc3ccc(C#N)c(C(F)(F)F)c3)nc(Oc3ccnc4ccccc34)n2)CC1` as the compound, how does the MIC read?
A: 100 µg/mL (≈ 192 µM)

Test system: DU-145
Experiment: Cytotoxicity against […] human DU145 cells after 48 hrs by SRB assay
Type: functional
Conditions: DU-145, 48 h
Outline: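 SRB assay in DU-145 cells grown in RPMI 1640 with 10% FBS and 2 mM L-glutamine. Cells were plated and held 24 h before addition of four 10-fold concentrations. After 48 h, cells were TCA-fixed, stained with 0.4% SRB and read at 540 nm. GI50, TGI and LC50 were derived against time-zero and control wells; each value is the mean of three experiments.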

Q: How did the GI50 turn out when `CCN1CCN(c2nc(Nc3ccc(C#N)c(C(F)(F)F)c3)nc(Oc3ccnc4ccccc34)n2)CC1` was run?
A: 86.6 µM

Q: What about the LC50 (concentration giving 50% net cell kill relative to time zero) of the same compound?
A: > 100 µM

Q: What about the TGI of the same compound?
A: > 100 µM

Test system: Bacillus cereus
Experiment: Antibacterial activity against 10^5 CFU/mL Bacillus cereus MTCC 619 after 24 hrs by disc diffusion technique
Type: functional
Conditions: not given
Outline: as §2

Q: `CCN1CCN(c2nc(Nc3ccc(C#N)c(C(F)(F)F)c3)nc(Oc3ccnc4ccccc34)n2)CC1` was tested. Which “inhibition zone (IZ)” value did it give?
A: 14 mm

Test system: Aspergillus clavatus
Experiment: Antifungal activity against 10^5 CFU/mL Aspergillus clavatus MTCC 1323 after 48 hrs by agar streak dilution method
Type: functional
Conditions: MTCC 1323, 48 h
Outline: as §3

Q: For `CCN1CCN(c2nc(Nc3ccc(C#N)c(C(F)(F)F)c3)nc(Oc3ccnc4ccccc34)n2)CC1`, which MIC is on record?
A: 100 µg/mL (≈ 192 µM)

Test system: Shigella flexneri
Experiment: Antibacterial activity against 10^5 CFU/mL Shigella flexneri MTCC 1457 after 24 hrs by disc diffusion technique
Type: functional
Conditions: not given
Outline: as §2

Q: For `CCN1CCN(c2nc(Nc3ccc(C#N)c(C(F)(F)F)c3)nc(Oc3ccnc4ccccc34)n2)CC1`, which “inhibition zone (IZ)” value is on record?
A: 13 mm

Test system: Escherichia coli
Experiment: Antibacterial activity against 10^5 CFU/mL Escherichia coli MTCC 739 after 24 hrs by agar streak dilution method
Type: functional
Conditions: MTCC 739, 24 h
Outline: as §1

Q: With `CCN1CCN(c2nc(Nc3ccc(C#N)c(C(F)(F)F)c3)nc(Oc3ccnc4ccccc34)n2)CC1` as the compound, how does the MIC read?
A: 100 µg/mL (≈ 192 µM)

Test system: Candida albicans
Experiment: Antifungal activity against 10^5 CFU/mL Candida albicans MTCC 183 after 48 hrs by disc diffusion technique
Type: functional
Conditions: not given

Q: `CCN1CCN(c2nc(Nc3ccc(C#N)c(C(F)(F)F)c3)nc(Oc3ccnc4ccccc34)n2)CC1` was tested. Which “inhibition zone (IZ)” value did it give?
A: 12 mm

Test system: Escherichia coli
Experiment: Antibacterial activity against 10^5 CFU/mL Escherichia coli MTCC 739 after 24 hrs by disc diffusion technique
Type: functional
Conditions: not given
Outline: as §2

Q: For `CCN1CCN(c2nc(Nc3ccc(C#N)c(C(F)(F)F)c3)nc(Oc3ccnc4ccccc34)n2)CC1`, which “inhibition zone (IZ)” value is on record?
A: 13 mm

Test system: Aspergillus niger
Experiment: Antifungal activity against 10^5 CFU/mL Aspergillus niger MTCC 282 after 48 hrs by agar streak dilution method
Type: functional
Conditions: MTCC 282, 48 h
Outline: as §3

Q: For `CCN1CCN(c2nc(Nc3ccc(C#N)c(C(F)(F)F)c3)nc(Oc3ccnc4ccccc34)n2)CC1`, which MIC is on record?
A: 100 µg/mL (≈ 192 µM)

Test system: Salmonella typhi
Experiment: Antibacterial activity against 10^5 CFU/mL Salmonella typhi MTCC 733 after 24 hrs by disc diffusion technique
Type: functional, Salmonella enterica subsp. enterica serovar Typhi
Conditions: not given
Outline: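 Disc diffusion. Mueller-Hinton agar autoclaved 120 °C 30 min, poured 5 mm deep. Surface swabbed with 10⁵ CFU/mL suspension […]. 6.25 mm filter-paper discs soaked in compound in DMSO; DMSO-only disc as blank. Incubated 37 ± 1 °C, 24 h for bacteria or 48 h for fungi. Ciprofloxacin and ketoconazole discs as reference drugs. Inhibition zone measured in mm.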

Q: For `CCN1CCN(c2nc(Nc3ccc(C#N)c(C(F)(F)F)c3)nc(Oc3ccnc4ccccc34)n2)CC1`, which “inhibition zone (IZ)” value is on record?
A: 15 mm

Test system: Proteus vulgaris
Experiment: Antibacterial activity against 10^5 CFU/mL Proteus vulgaris MTCC 1771 after 24 hrs by disc diffusion technique
Type: functional
Conditions: not given
Outline: as §2

Q: Which “inhibition zone (IZ)” value does the source give for `CCN1CCN(c2nc(Nc3ccc(C#N)c(C(F)(F)F)c3)nc(Oc3ccnc4ccccc34)n2)CC1` here?
A: <10 mm

Test system: Candida albicans
Experiment: Antifungal activity against 10^5 CFU/mL Candida albicans MTCC 183 after 48 hrs by agar streak dilution method
Type: functional
Conditions: MTCC 183, 48 h
Outline: as §3

Q: How did the MIC turn out when `CCN1CCN(c2nc(Nc3ccc(C#N)c(C(F)(F)F)c3)nc(Oc3ccnc4ccccc34)n2)CC1` was run?
A: 100 µg/mL (≈ 192 µM)

Test system: Klebsiella pneumoniae
Experiment: Antibacterial activity against 10^5 CFU/mL Klebsiella pneumoniae MTCC 109 after 24 hrs by disc diffusion technique
Type: functional
Conditions: not given
Outline: as §2

Q: With `CCN1CCN(c2nc(Nc3ccc(C#N)c(C(F)(F)F)c3)nc(Oc3ccnc4ccccc34)n2)CC1` as the compound, how does the “inhibition zone (IZ)” value read?
A: <10 mm

Test system: Pseudomonas aeruginosa
Experiment: Antibacterial activity against 10^5 CFU/mL Pseudomonas aeruginosa MTCC 741 after 24 hrs by agar streak dilution method
Type: functional
Conditions: MTCC 741, 24 h
Outline: as §1

Q: For `CCN1CCN(c2nc(Nc3ccc(C#N)c(C(F)(F)F)c3)nc(Oc3ccnc4ccccc34)n2)CC1`, which MIC is on record?
A: 100 µg/mL (≈ 192 µM)

Test system: Staphylococcus aureus
Experiment: Antibacterial activity against 10^5 CFU/mL Staphylococcus aureus MTCC 96 after 24 hrs by agar streak dilution method
Type: functional
Conditions: MTCC 96, 24 h
Outline: as §1

Q: With `CCN1CCN(c2nc(Nc3ccc(C#N)c(C(F)(F)F)c3)nc(Oc3ccnc4ccccc34)n2)CC1` as the compound, how does the MIC read?
A: 100 µg/mL (≈ 192 µM)

Test system: Bacillus cereus
Experiment: Antibacterial activity against 10^5 CFU/mL Bacillus cereus MTCC 619 after 24 hrs by agar streak dilution method
Type: functional
Conditions: MTCC 619, 24 h
Outline: as §1

Q: With `CCN1CCN(c2nc(Nc3ccc(C#N)c(C(F)(F)F)c3)nc(Oc3ccnc4ccccc34)n2)CC1` as the compound, how does the MIC read?
A: 100 µg/mL (≈ 192 µM)

From ChEMBL document CHEMBL1828552, “Synthesis and studies of novel 2-(4-cyano-3-trifluoromethylphenyl amino)-4-(quinoline-4-yloxy)-6-(piperazinyl/piperidinyl)-s-triazines as potential antimicrobial, antimycobacterial and anticancer agents” (2011)
